Source: paper PMC8519014 (Journal of pharmaceutical and biomedical analysis, 2017)
Structures can show the parent of a compound that is named as a salt.

Test: Mice pharmacokinetic study after oral administration of a mixture of 11 TKIs
Type: in vivo, FVB wild-type mice
Details: for concentration at 15 min / concentration at 30 min / concentration at 45 min / concentration at 60 min / concentration at 120 min / concentration at 240 min / AUC(0-t) / Cmax / Tmax: 1 mg/kg; for Tmax: oral gavage 1 mg/kg each as a mixture of 11 TKIs, FVB wild-type mice, blood, n = 4
Method in brief: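 Male FVB mice (25–30 g, 10–12 weeks) fasted overnight with water, then oral gavage of an 11-TKI cassette in oral suspension vehicle (0.06 mg/ml each), 1 mg/kg. Tail-tip blood (~15 μl, heparinized) taken at 15–1440 min (nine points). Quantified by UHPLC BEH C18–ESI triple-quadrupole MS/MS against blank-blood calibrants (acetonitrile/testosterone IS precipitation). Non-compartmental parameters, n = 4.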

[1] = male, FVB wild-type, mouse, whole blood, po
[2] = male, FVB wild-type, mouse, whole blood, po, Tmax

SMILES | concentration at 15 min [1] | concentration at 30 min [1] | concentration at 45 min [1] | concentration at 60 min [1] | concentration at 120 min [1] | concentration at 240 min [1] | AUC(0-t) [1] | Cmax [1] | Tmax [2] | Detection in blood after oral dosing (oral 1 mg/kg as mixture of 11 TKIs, mice) | Tmax | Systemic exposure (AUC) relative to sorafenib (pazopanib AUC versus sorafenib AUC, oral 1 mg/kg as mixture of 11 TKIs, mice)
COc1cc2ncnc(Nc3ccc(F)c(Cl)c3)c2cc1OCCCN1CCOCC1 [Gefitinib, gefitinib] | 24.7 ± 22 ng/mL | 32.4 ± 28.1 ng/mL | 36.7 ± 41.5 ng/mL | 33.2 ± 42.7 ng/mL | 21.8 ± 25.5 ng/mL | 32.7 ± 26.3 ng/mL |  |  |  |  |  | 
CNC(=O)c1cc(Oc2ccc(NC(=O)Nc3ccc(Cl)c(C(F)(F)F)c3)cc2)ccn1 [Sorafenib, sorafenib tosylate] |  |  |  |  |  |  | 558 ng·h/mL | 154 ± 30.4 ng/mL | 1 h |  |  | 
CS(=O)(=O)CCNCc1ccc(-c2ccc3ncnc(Nc4ccc(OCc5cccc(F)c5)c(Cl)c4)c3c2)o1 [Lapatinib, lapatinib] | 8.8 ± 12.7 ng/mL | 16.3 ± 28.2 ng/mL | 21.4 ± 25.6 ng/mL | 21.2 ± 25.7 ng/mL | 20.1 ± 28.2 ng/mL | 18.1 ± 25.4 ng/mL |  |  |  |  |  | 
CN(C)C/C=C/C(=O)Nc1cc2c(Nc3ccc(F)c(Cl)c3)ncnc2cc1O[C@H]1CCOC1 [Afatinib, afatinib] |  |  |  |  |  |  |  |  |  | not detected |  | 
Cc1nc(Nc2ncc(C(=O)Nc3c(C)cccc3Cl)s2)cc(N2CCN(CCO)CC2)n1 [Dasatinib, dasatinib] | 9.1 ± 18.2 ng/mL | 21.5 ± 19.2 ng/mL | 34.3 ± 41.6 ng/mL | 24.8 ± 49.7 ng/mL | 18.4 ± 23.1 ng/mL | 10.1 ± 20.2 ng/mL |  |  |  |  |  | 
CNC(=O)c1ccccc1Sc1ccc2c(/C=C/c3ccccn3)n[nH]c2c1 [Axitinib, axitinib] | 51.7 ± 40 ng/mL | 42.7 ± 19.3 ng/mL | 46.1 ± 39.6 ng/mL | 34.2 ± 37.3 ng/mL | 11.1 ± 16.4 ng/mL | 4.8 ± 26.8 ng/mL |  |  |  |  |  | 
Cc1ccc(Nc2nccc(N(C)c3ccc4c(C)n(C)nc4c3)n2)cc1S(N)(=O)=O [Pazopanib, pazopanib hydrochloride] |  |  |  |  |  |  | 4150 ng·h/mL | 717 ± 206 ng/mL | ~1.62 h |  | 1.62 ± 1.11 h | 7.5 times
Cc1ccc(NC(=O)c2ccc(CN3CCN(C)CC3)cc2)cc1Nc1nccc(-c2cccnc2)n1 [Imatinib] | 53.1 ± 20.1 ng/mL | 55.7 ± 28.6 ng/mL | 68.8 ± 63.8 ng/mL | 48.1 ± 56.9 ng/mL | 19.9 ± 19 ng/mL | 11.1 ± 19.2 ng/mL |  |  |  |  |  | 
CCN(CC)CCNC(=O)c1c(C)[nH]c(/C=C2\C(=O)Nc3ccc(F)cc32)c1C [Sunitinib, sunitinib malate] | 9.4 ± 12.1 ng/mL | 18.4 ± 10.6 ng/mL | 22.8 ± 18.9 ng/mL | 12.7 ± 20 ng/mL | 14.7 ± 15.8 ng/mL |  |  |  |  |  |  | 
Cc1cn(-c2cc(NC(=O)c3ccc(C)c(Nc4nccc(-c5cccnc5)n4)c3)cc(C(F)(F)F)c2)cn1 [Nilotinib, nilotinib] | 62.1 ± 32.8 ng/mL | 59.1 ± 31.4 ng/mL | 69 ± 37.2 ng/mL | 68.8 ± 26.8 ng/mL | 67.3 ± 64.3 ng/mL | 34.6 ± 33.1 ng/mL |  |  |  |  |  | 
C#Cc1cccc(Nc2ncnc3cc(OCCOC)c(OCCOC)cc23)c1 [Erlotinib, erlotinib hydrochloride] | 147 ± 62.2 ng/mL | 124 ± 45 ng/mL | 120 ± 97.6 ng/mL | 87.6 ± 87.6 ng/mL | 23 ± 37.7 ng/mL | 14.4 ± 24.9 ng/mL |  | 147 ± 62.2 ng/mL | 0.25 h |  |  | 
